# Source: PubChem (several laboratories)
# Wee1 stabilizer – Wee1 degradation inhibitors, primary screen, cell-based, HeLa, Wee1K328M-luciferase, luminescence | Wee1-like protein kinase (Homo sapiens), P30291 | HeLa Luc-Wee1K328M stability; 100% = proteasome inhibitor MG132 effect | reporter increase, % at 5 µM | 220,000 compounds, 1.2% hits;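 active means activation above the mean of all tested compounds plus 3 SD, set per screening run, cut at about 8.8% in these data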;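 further: cells exposed to compound for 20 h before luminescence read; 0% = DMSO alone and 100% = MG132 at 30 µM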
# Rad51 HR inh – human RAD51 strand exchange inhibitors, primary screen, biochemical, fluorescence; hRad51 DNA strand exchange, fluorescence dequenching; 200,000 compounds, 0.085% hits; inhibition, % at 10 µM;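 active means inhibition above 40% at the single screening dose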;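 further: 0% = DMSO control wells and 100% = blanks with heterologous ssDNA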
#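 Test system: preformed human Rad51 ssDNA filaments. Compound dosing: single dose, 10 µM final compound. Incubation: filaments 15 min 37 °C, then compound 30 min. Technique: FRET fluorescence dequenching, excitation 485 nm, emission 520 nm. Read-out basis: percent inhibition from fluorescence, normalised to plate control and blank means. Benchmarks: plate controls and plate blanks.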
# PKD1 inh – inhibitors of human PKD1 kinase, biochemical, fluorescence polarization; Serine/threonine-protein kinase D1 (Homo sapiens), Q15139; PKD1 kinase fluorescence polarization assay; inhibition, % (concentration not given with the values); 200,000 compounds, 0.056% hits
# Target sequence (Q15139 whole entry, looked up): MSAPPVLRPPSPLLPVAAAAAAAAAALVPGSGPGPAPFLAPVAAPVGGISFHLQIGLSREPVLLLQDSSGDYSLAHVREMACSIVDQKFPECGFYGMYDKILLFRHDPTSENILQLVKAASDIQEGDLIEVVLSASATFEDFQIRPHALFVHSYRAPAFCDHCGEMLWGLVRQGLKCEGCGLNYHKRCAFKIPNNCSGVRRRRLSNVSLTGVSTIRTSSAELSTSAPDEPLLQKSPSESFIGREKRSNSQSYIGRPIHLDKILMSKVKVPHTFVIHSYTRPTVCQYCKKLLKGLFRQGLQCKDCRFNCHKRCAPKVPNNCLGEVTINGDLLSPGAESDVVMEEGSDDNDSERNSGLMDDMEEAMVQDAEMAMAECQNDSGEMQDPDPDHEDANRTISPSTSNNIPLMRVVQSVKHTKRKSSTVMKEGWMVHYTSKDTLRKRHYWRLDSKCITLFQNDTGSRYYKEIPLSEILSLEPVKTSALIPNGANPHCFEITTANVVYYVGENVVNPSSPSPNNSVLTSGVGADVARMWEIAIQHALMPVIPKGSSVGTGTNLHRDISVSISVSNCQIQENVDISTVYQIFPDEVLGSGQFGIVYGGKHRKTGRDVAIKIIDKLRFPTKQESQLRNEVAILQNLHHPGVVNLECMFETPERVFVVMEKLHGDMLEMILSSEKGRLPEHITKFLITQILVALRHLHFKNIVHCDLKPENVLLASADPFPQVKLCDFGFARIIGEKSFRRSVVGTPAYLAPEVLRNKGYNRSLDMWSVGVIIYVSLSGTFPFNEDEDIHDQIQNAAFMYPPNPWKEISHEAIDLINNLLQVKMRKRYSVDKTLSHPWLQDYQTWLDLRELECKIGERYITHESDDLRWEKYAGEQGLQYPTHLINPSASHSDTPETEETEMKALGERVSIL
# Lmaj promast – Leishmania major promastigote growth inhibition, primary screen; Leishmania major promastigotes, resazurin fluorescence viability; inhibition, % at 10 µM; 200,000 compounds, 9% hits; AID 1063, 2008;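 further: promastigotes grown with compound for 44 hours at 28 °C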
# CHOP inhibitor – inhibitors of CHOP promoter induction, primary screen, cell-based, unfolded protein response, luciferase reporter | AID 2732, 2010 | CHO-K1 CHOP-promoter luciferase, tunicamycin-induced, 15-18 h | 220,000 compounds, 3.8% hits | inhibition, % at 10 µM;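 active means compounds that reduced the stress-induced luciferase reporter signal by more than about 70% of percent inhibition, limit read from the data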;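 further: 0% = tunicamycin plus vehicle and 100% = wells without tunicamycin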
# Arbovirus inh – antivirals against arbovirus infection, primary screen, cell-based, full library, 10K replicate subset; AID 1251, 2008; 200,000 compounds, 0.37% hits; inhibition, % at 10 µM; arbovirus infection cell-based antiviral screen; in the data active means inhibition above about 30%
# * hit, by the source's call; nt = no result given. This is a sample that favours compounds with a hit; in the whole collection about 12% have one here. Unless noted, no stated cut-off is given here; in the data, active means inhibition above about 50%; inactive means the rest.
SMILES,Wee1 stabilizer,Rad51 HR inh,PKD1 inh,Lmaj promast,CHOP inhibitor,Arbovirus inh
CCCN(Cc1nnc(-c2ccccc2Cl)o1)C(=O)c1cc([N+](=O)[O-])cc([N+](=O)[O-])c1,-3,17,-2,98*,-16,-3
O=C(NCCOc1ccccc1)c1cc(C(=O)NCCOc2ccccc2)cc([N+](=O)[O-])c1,-4,24,-7,98*,40,-23
CN(C)c1ccc(C(CNC(=O)c2ccccc2Br)c2c[nH]c3ccccc23)cc1 (stereo unspecified),-1,-9,-2,94*,40,-4
Cc1ccccc1CSCC(=O)Nc1ccccc1-c1ccccc1,1,12,-2,9,43,-7
Cc1cc(C(=O)CN2C(=O)C(=O)N(Cc3ccccc3)C2=O)c(C)n1CC1COc2ccccc2O1 (stereo unspecified),-2,26,-3,3,21,-21
O=C(Nc1cccc([N+](=O)[O-])c1)c1ccc(N2CCCC2=O)cc1,-2,-4,2,-4,-3,2
O=C(Nc1nnc(-c2ccccc2Cl)o1)c1ccco1,-1,-4,-3,-2,-21,-6
Cc1ccc(NC(=O)Nc2ccc3c(c2)N(C)C(=O)CS3)cc1C,3,4,2,14,73*,2
CCc1ccc(N/C(SCc2ccccc2C)=C(/C#N)C(=O)NCc2ccco2)cc1,2,1,-8,25,24,2
COc1cccc(C(=O)NC(=S)Nc2nnn(C)n2)c1,-1,nt,-4,-9,39,17
O=C(CN(c1ccc2c(c1)OCCO2)S(=O)(=O)c1ccccc1)NCc1ccc(Cl)cc1,-4,nt,-8,98*,41,-14
COc1ccc2c(=O)c3c(=O)n(Cc4ccco4)c(-c4ccco4)nc3oc2c1,-3,-13,-1,43,-6,3
COc1ccc(NC(=S)NC2CCCCCC2)c(OC)c1,0,1,-6,77*,-16,16
Nc1cccc(NC(=O)c2cccs2)c1,0,2,-7,2,-3,-2
C=CCn1c(-c2ccc(OC)cc2)nc2ccccc21,2,2,-6,96*,-23,11
Cn1c(NCc2ccc(Cl)cc2)nc2ccccc21,1,22,-3,31,-17,10
CC(=O)N/N=C/c1ccc(OCCOc2ccc(Br)cc2)cc1,1,nt,-10,17,2,6
O=S(=O)(NC1c2cccc3cccc(c23)C1N1CCNCC1)c1ccc(Cl)cc1 (stereo unspecified),2,3,-3,100*,0,-30
O=C(Nc1ccc(Oc2cccc(C(F)(F)F)c2)nc1)c1cccs1,0,12,nt,nt,40,nt
CCS(=O)(=O)CCSC1OC(COC(C)=O)C(OC(C)=O)C(OC(C)=O)C1OC(C)=O (stereo unspecified),-1,nt,-8,-5,26,4
NC(=O)CCN1CCN(CCOC2Cc3cc(Cl)ccc3Sc3ccccc32)CC1 (stereo unspecified),0,12,16,91*,5,-35
COc1ccc(-c2cc(-c3ccc(Br)cc3)nc3ncnn23)cc1OC,0,-3,3,19,79*,72*
Cc1ccc2c(CC(=O)NNC(=O)c3ccccc3)coc2c1,0,-2,3,55*,30,7
Cc1[nH]c2ccccc2c1SCCNC(=O)c1ccc(S(=O)(=O)N2CCCC2)cc1,0,-4,-5,99*,23,-16
Cc1ccc(C(=O)CN(Cc2ccccc2)C2=NCCS2)cc1,10*,0,-1,9,10,1
SMILES,Wee1 stabilizer,Rad51 HR inh,PKD1 inh,Lmaj promast,CHOP inhibitor,Arbovirus inh
COc1ccccc1-n1c(-c2ccc(Cl)cc2)c[nH]c1=S,-1,-1,-5,-7,18,-3
O=C(N/N=C/c1ccc2cccc(OCc3ccccc3)c2n1)c1ccc(Br)cc1,2,-3,3,75*,31,-17
Cc1ccc(C(=O)N/N=C\c2ccc[nH]2)cn1,0,-3,2,-6,18,-6
O=C(O)c1cc(S(=O)(=O)Nc2ccc(N3CCCCC3)cc2)ccc1Cl,1,8,0,-9,16,-1
Cc1cccc(N2CCN(C(=O)C(NS(=O)(=O)c3cccs3)c3ccccc3)CC2)c1C (stereo unspecified),0,-7,3,62*,21,24
O=C(/C=C/c1ccco1)NC(=S)Nc1ccc(N2CCOCC2)c(Cl)c1,-2,3,8,9,75*,-19
